Compound activity: PubChem BioAssay, several laboratories
The list is not random: actives were taken first. Their share in the collection is about 1.4%.
Platelet DG rel: platelet dense granule release activity. human platelet-rich plasma, SFLLRN dense granule ATP release, luminescence. inhibition, %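 (compounds screened at 7.5 µM in platelet-rich plasma)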. actives 0.22% (n = 300,000);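 active = mean replicate score, as percent of positive control, at or above 50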
STAT3 inh-1: STAT3 signaling inhibition; U3A cells, IL-6 STAT3-luciferase reporter, luminescence; host cell line lacks STAT1; actives 0.89% (n = 190,000); inhibition, % at 5.5 µM;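 active = inhibition above the mean inhibition across all screened compounds plus 3 SD, cut at about 44% in these data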;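 also: 0% = DMSO only wells and 100% = 100 µM nifuroxazide control wells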
STAT3 act-1: activators of IL-6 induced STAT3 signaling | U3A cells, IL-6 STAT3-luciferase reporter, luminescence; 100% = signal with IL-6 EC80 alone | actives 0.91% (n = 190,000) | activation (% of control), % at 5.6 µM;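 active = activation above the screen-wide mean of compound activation plus 3 SD, cut at about 130% in these data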;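 also: 0% = background luminescence of wells with medium and substrate only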
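System – human U3A cells carrying STAT3-luciferase construct · Probe or stimulus – Interleukin-6, 33 ng/mL · Schedule – compound 1 h, then IL-6 6 h at 37 °C · Signal – luminescence from STAT3-driven luciferase reporter · Evaluation – percent of IL-6-only median luminescence · Benchmarks – IL-6-only high control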
PERK inhibitor: human PERK inhibition, primary cell-based screen; Q9NZJ5; CHO PERK-DD fusion, SEAP luminescence translation reporter; inhibition, % at 5.6 µM; actives 0.17% (n = 220,000); AID 1416;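 active = inhibition above the mean inhibition of all tested compounds plus 3 SD, set separately per screening campaign, cut at about 2.9% in these data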;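 also: PERK kinase domain activated by AP20187 dimerizer at 100 nM; 0% = DMSO with dimerizer and 100% = rapamycin at 8.4 µM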
Target sequence (Q9NZJ5 whole entry, looked up, the tested form may be a part): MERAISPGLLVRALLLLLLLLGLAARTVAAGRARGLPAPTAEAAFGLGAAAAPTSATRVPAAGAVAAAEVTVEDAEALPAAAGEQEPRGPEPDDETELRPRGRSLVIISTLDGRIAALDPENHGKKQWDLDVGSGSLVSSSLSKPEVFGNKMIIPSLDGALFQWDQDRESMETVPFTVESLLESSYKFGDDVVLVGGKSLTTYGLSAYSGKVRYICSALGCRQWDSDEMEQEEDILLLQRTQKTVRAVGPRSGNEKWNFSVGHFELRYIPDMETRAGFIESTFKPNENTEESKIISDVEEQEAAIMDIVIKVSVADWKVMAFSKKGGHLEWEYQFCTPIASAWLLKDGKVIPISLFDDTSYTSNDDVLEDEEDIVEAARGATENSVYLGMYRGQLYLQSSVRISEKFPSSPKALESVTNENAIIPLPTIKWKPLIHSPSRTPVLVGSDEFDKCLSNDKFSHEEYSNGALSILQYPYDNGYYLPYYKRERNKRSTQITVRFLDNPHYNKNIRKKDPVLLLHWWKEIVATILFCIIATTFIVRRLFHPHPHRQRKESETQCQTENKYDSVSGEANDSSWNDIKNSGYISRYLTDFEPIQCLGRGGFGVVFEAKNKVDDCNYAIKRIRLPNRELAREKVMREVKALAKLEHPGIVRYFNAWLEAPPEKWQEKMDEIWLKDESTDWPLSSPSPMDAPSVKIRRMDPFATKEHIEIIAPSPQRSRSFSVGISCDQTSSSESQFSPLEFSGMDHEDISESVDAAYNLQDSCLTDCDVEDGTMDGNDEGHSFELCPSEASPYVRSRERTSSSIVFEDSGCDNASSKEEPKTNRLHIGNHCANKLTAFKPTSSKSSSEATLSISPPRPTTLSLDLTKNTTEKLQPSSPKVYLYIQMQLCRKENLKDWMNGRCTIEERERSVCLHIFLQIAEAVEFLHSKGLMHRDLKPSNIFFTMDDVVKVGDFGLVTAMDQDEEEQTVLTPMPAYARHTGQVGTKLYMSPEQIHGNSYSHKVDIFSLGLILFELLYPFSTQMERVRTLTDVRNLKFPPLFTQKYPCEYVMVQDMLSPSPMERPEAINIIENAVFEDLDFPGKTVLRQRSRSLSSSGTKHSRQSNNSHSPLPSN
STAT1 blocker: inhibitors of IFN-gamma induced STAT1 signaling. NIH 3T3 STAT1-luciferase reporter, luminescence. actives 0.35% (n = 200,000). AID 920. inhibition, % at 5.5 µM;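 active = inhibition above a set limit, the mean inhibition across all tested compounds plus 3 SD, cut at about 34% in these data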;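 also: 0% = IFN-gamma with DMSO and 100% = IFN-gamma with 300 µM nifuroxazide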
STAT3 inh-2: STAT3 inhibition, confirmation assay. AID 1265. U3A cells, IL-6 STAT3 luciferase reporter, luminescence; cell line lacks STAT1. shares compounds with STAT3 inh-1. actives 45% (n = 1,200). inhibition, % at 5.7 µM;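 active = inhibition above the hit cutoff computed for the primary STAT3 screen, cut at about 44% in these data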;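 also: 0% = IL-6 plus DMSO and 100% = IL-6 plus nifuroxazide control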
NFkB inh STAT3ct: NF-kappaB inhibition in STAT3 inhibitor counter-screen | shares compounds with STAT3 inh-1 | HEK293T NF-kB luciferase reporter, TNF-alpha induced | inhibition, % at 5.7 µM | actives 36% (n = 1,200) | AID 1308;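 active = inhibition above the mean of solvent-only control wells plus 3 SD, cutoff set per campaign, cut at about 13% in these data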;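 also: 0% = TNF-alpha with DMSO and 100% = TNF-alpha with MG high control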
STAT1 inh 2: inhibits STAT1, counter-screen to STAT3 inhibitors; NIH 3T3 STAT1-luciferase reporter, IFN-gamma induced, luminescence; actives 27% (n = 1,200); shares compounds with STAT3 inh-1; inhibition, % at 5.7 µM;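 active = inhibition above the mean plus 3 SD of solvent-only control wells, limit set per screening run, cut at about 16% in these data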;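 also: 0% = DMSO with IFN-gamma and 100% = nifuroxazide control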
STAT3 act-2: STAT3 activation, confirmation assay. actives 64% (n = 1,200). AID 1267. potentiation (% of control), % at 5.7 µM. shares compounds with STAT3 act-1. U3A STAT3-luciferase reporter, IL-6 potentiation, luminescence; U3A cells lack STAT1; 100 means same as IL-6 alone;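 active = percent activation of the STAT3 luciferase reporter above a set limit taken from the earlier primary screen, cut at about 130% in these data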;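 also: 0% = background signal of medium plus substrate and 100% = median of IL-6 with DMSO wells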
NFkB act STAT3ct: counter-screen for STAT3 activators: NF-kappaB activation; activation (% of control), % at 5.7 µM; actives 11% (n = 1,200); AID 1309; shares compounds with STAT3 act-1; human cells, NF-kappaB reporter activation; in the data active = activation above about 120%;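 also: reporter induced by TNF-alpha stimulation; 100% = median of stimulated DMSO wells and 0% = no signal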
STAT1 act STAT3c: STAT1 activation in STAT3 activator counter-screen; shares compounds with STAT3 act-1; NIH 3T3 STAT1-luciferase reporter, IFN-gamma, luminescence; activation (% of control), % at 5.7 µM; actives 13% (n = 1,200);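 active = activation above the solvent-only control well mean plus 3 SD, set per screening run, cut at about 120% in these data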;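 also: 100% = IFN-gamma with DMSO median signal so 100% means no change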
Starred values were filed as active, the others as inactive; / = no result shown.

SMILES	Platelet DG rel	STAT3 inh-1	STAT3 act-1	PERK inhibitor	STAT1 blocker	STAT3 inh-2	NFkB inh STAT3ct	STAT1 inh 2	others
Cn1cc(C(=O)c2ccc(Cl)cc2)cc1-c1nc2ccccc2n1C	7.8	46.1*	66.1	-0.7	16.2	31.9	-3.4	5.8
CC(C)(C)NC(=O)CCN(/N=C/c1ccc([N+](=O)[O-])o1)C1=NS(=O)(=O)c2ccccc21	/	2.9	95.5	0.2	13.7	/	/	/
CCOc1ccc(C2c3[nH]c4ccccc4c3CCN2C(=O)Cn2cncn2)cc1 (stereo not drawn)	-5.8	-5.4	106.6	-0.2	9.5	/	/	/
COc1ccc(/C=N/NC(=O)C(=O)NCc2cccnc2)cc1	9.4	6.9	95.6	-0.1	-7.3	/	/	/
COc1ccc(-c2cc3nc(C)cc(N)n3n2)cc1	94.0*	69.1*	42.0	0.2	24.2	25.4	9.9	-38.2
O=C(O)c1ccc2nc(-c3ccccc3)sc2c1	8.8	79.2*	35.9	1.9	36.3*	46.3*	18.4*	-30.4
CCn1c(/C=C/c2ccccc2F)nc2ccccc2c1=O	-4.4	/	/	/	/	/	/	/
Cc1nc2ccc(-c3nc4ccccc4[nH]3)cc2[nH]1	3.0	45.6*	64.3	1.2	-26.5	9.1	-10.6	-86.8
O=C(Nc1cccc(S(=O)(=O)Nc2ccccc2Cl)c1)c1ccc(N2CCCC2)c([N+](=O)[O-])c1	11.5	-4.1	99.1	-0.3	-1.1	/	/	/
CN1c2ccccc2C(O)=C(C(=S)Nc2ccc(Cl)cc2)S1(=O)=O	6.0	4.6	101.0	0.4	8.8	/	/	/
Cc1cc(=O)oc2cc(OCC(=O)Nc3ccccc3C(=O)O)ccc12	4.8	/	/	/	/	/	/	/
O=C(Nc1cccc(S(=O)(=O)Nc2ccccc2Cl)c1)c1ccc(Cl)nc1	-0.4	43.8*	66.3	0.0	24.3	50.3*	11.0	13.2
COc1ccc(CNc2cc(C)nc3ncnn23)c(OC)c1	0.3	67.0*	44.6	-0.6	13.1	52.1*	16.7*	17.4*
CC(=O)c1c(C)[nH]c(C(=O)COc2ccc(C#N)cc2)c1C	-0.3	16.2	89.5	-0.3	10.3	/	/	/
CCCNC(=O)Cn1c2ccccc2c2nc(=O)cc(C)n21	-3.1	-71.0	169.9*	0.8	5.0	/	/	/	STAT3 act-2=158.3*;NFkB act STAT3ct=101.5;STAT1 act STAT3c=94.0
Cc1ccsc1/C=N/Nc1nc(=O)[nH]nc1C	50.7*	52.9*	58.5	0.9	30.4	18.0	-10.2	-8.3
CCCCNS(=O)(=O)c1ccc(S(=O)(=O)NCc2ccncc2)cc1	-3.9	53.5*	57.3	-0.1	25.2	35.0	-2.7	19.0*
O=C(COc1ccc(Br)cc1)NCCCNC(=O)c1cnccn1	-0.6	/	/	/	/	/	/	/
COc1cc2c(cc1OC)C1=NC(=O)CN1C(SCc1ccccc1C)=N2	7.2	47.1*	64.1	0.2	12.0	43.0	19.5*	8.8
CN(C)c1ccc(-c2n(C)c3ccccc3[n+]2C)cc1	-0.5	74.4*	39.5	0.4	18.7	64.9*	-6.6	24.3*
Nc1cccc(C2=Nc3cccc4cccc(c34)N2)c1	1.8	-63.1	147.0*	1.3	0.8	/	/	/	STAT3 act-2=156.7*;NFkB act STAT3ct=103.3;STAT1 act STAT3c=105.1
Cc1ccc(-c2cc3c(nn2)-c2ccccc2C3=O)cc1	45.1	/	/	0.8	/	/	/	/
N#CC(C#N)=C1C=CC=CN1/C(=C\c1ccccc1)C(=O)c1cccs1	17.8	-11.4	109.4	0.3	-3.0	/	/	/
COc1cc(SC)ccc1C(=O)Nc1ccccc1	3.2	-21.1	122.1	-0.3	-38.2	/	/	/
Cc1cc(C)c(S(=O)(=O)NCc2ccncc2)c(C)c1	5.8	75.2*	38.1	-1.0	26.6	73.7*	27.0*	23.3*
SMILES	Platelet DG rel	STAT3 inh-1	STAT3 act-1	PERK inhibitor	STAT1 blocker	STAT3 inh-2	NFkB inh STAT3ct	STAT1 inh 2	others
CC(C)C(=O)Nc1ccc(-c2nc3cccnc3o2)cc1	1.1	47.9*	61.0	-0.8	-51.3	14.7	-34.1	-89.5
CN(c1ccccc1)S(=O)(=O)c1ccc(NC(=O)c2nc(S(C)(=O)=O)ncc2Cl)cc1	-1.0	/	/	/	/	/	/	/
Cc1noc(C)c1CSCC(=O)N(C)CC(=O)Nc1ccccc1Br	-6.6	/	/	/	/	/	/	/
COc1ccccc1OCC(=O)c1[nH]c(C)c(C(C)=O)c1C	-0.9	55.8*	58.6	-0.2	13.5	46.3*	5.2	11.8
c1ccc(-c2nnc(NC3=NCCC3)o2)cc1	-3.5	44.1*	66.6	0.2	-21.7	3.7	-26.7	-60.2
CC(=O)Oc1ccc(C(=O)NCCc2ccccc2)cc1	4.0	37.6	70.9	0.1	-4.2	/	/	/
Cc1cccc(-n2ncc3c(N4CCOCC4)ncnc32)c1	8.0	77.7*	33.1	0.3	10.4	62.3*	28.2*	-19.5
CC(=O)c1ccc(N=Nc2ccc(C)cc2)cc1	2.9	81.8*	33.5	0.1	30.8	44.4*	-10.1	-96.1
COCC(=O)Nc1cc(C(=O)Nc2ccccc2)ccc1Cl	-0.1	15.6	91.1	-0.3	1.4	/	/	/
O=C(CCNC(=O)C1CCN(S(=O)(=O)c2ccccc2)CC1)NCc1ccncc1	8.1	/	/	/	/	/	/	/
CCCN(CCC)C(=O)c1cc(-c2ccc3c(c2)OCO3)nc2ccccc12	3.3	-64.2	154.2*	-0.7	-2.0	/	/	/	STAT3 act-2=137.9*;NFkB act STAT3ct=101.0;STAT1 act STAT3c=93.2
O=C(O)CC/C(=C\c1ccccc1[N+](=O)[O-])c1nc2ccccc2s1	1.2	-8.5	107.4	1.7	-3.0	/	/	/
CCOc1ccccc1C1c2cc3c(cc2OC(C)(N2CCCC2)C1C)OCO3 (stereo not drawn)	-1.1	/	/	/	/	/	/	/
O=C(c1cc[n+]([O-])cc1)N1CCc2c([nH]c3ccccc23)C1c1ccccc1Cl (stereo not drawn)	-2.4	-83.0	176.5*	0.4	10.2	/	/	/	STAT3 act-2=155.0*;NFkB act STAT3ct=99.8;STAT1 act STAT3c=91.3
COc1ccc(-c2nc(-c3ccc(Br)o3)no2)cc1	21.7	49.0*	64.9	2.4	-21.3	7.7	-19.0	-131.7
Cc1ccc(-n2nc(C)cc2NC(=O)CC#N)cc1	-0.9	7.3	99.5	0.6	5.8	/	/	/
CCCn1c(/N=C/c2ccccc2O)nc2ccccc21	-1.2	2.1	102.2	0.3	6.3	/	/	/
